This note sets out measurements from ChEMBL document CHEMBL1152861, “Synthesis and serotonin receptor activity of the arylpiperazine alkyl/propoxy derivatives of new azatricycloundecanes” (Eur J Med Chem, 2009).

Structures are written as SMILES. pKi: −log10 of the molar value. Activity calls are given as the source filed them. The rule behind the calls is not given here.

Data set [1] has as its target T1, 5-hydroxytryptamine receptor 1A (Rattus norvegicus, UniProt P19327).
T1 sequence (P19327 whole entry): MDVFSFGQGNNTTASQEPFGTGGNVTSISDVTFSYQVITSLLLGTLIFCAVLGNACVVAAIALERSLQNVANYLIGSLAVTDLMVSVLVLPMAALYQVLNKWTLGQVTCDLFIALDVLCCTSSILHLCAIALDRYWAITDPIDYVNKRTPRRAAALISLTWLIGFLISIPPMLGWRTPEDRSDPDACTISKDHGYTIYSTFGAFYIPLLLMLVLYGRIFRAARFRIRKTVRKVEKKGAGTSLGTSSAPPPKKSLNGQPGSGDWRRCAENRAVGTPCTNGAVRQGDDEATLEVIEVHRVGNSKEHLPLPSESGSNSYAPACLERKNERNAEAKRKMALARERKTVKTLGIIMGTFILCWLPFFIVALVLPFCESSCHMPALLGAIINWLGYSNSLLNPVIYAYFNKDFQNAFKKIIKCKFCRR
As to the kind of experiment: Displacement of [3H]8-OH-DPAT from 5HT1A receptor in rat hippocampal membranes. The format is cell membranes, Hippocampus, Membrane. A general note: In a radioligand displacement assay an active substance lowers the binding of a labelled ligand.

Data set [2] relates to Mus musculus. Nature of the data set: Effect on spontaneous locomotor activity in Albino Swiss mouse administered intraperitoneally dose equivalent to 0.1 of LD50 after 30 mins measured for 60 min by automatic photoresistor actometer.
Data set [3] deals with Mus musculus. As to the kind of experiment: Anxiolytic activity in Albino Swiss mouse assessed as number of punished crossing administered intraperitoneally dose equivalent to 0.1 of LD50 after 30 mins measured for 1 min by four-plate test. The format is functional, organism-based. An outline of the steps:
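Male Albino Swiss mice (20-24 g), 8 per group, received ip compound in 1% Tween 80 (0.1 mL/10 g) at a dose equal to 0.1 of LD50; vehicle controls. Four-plate test 30 min later; punished crossings counted over 1 min.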

In data set [4] the test system is Mus musculus. As to the kind of experiment: Neurotoxicity in Albino Swiss mouse administered intraperitoneally dose equivalent to 0.1 of LD50 after 30 mins measured for 1 min by chimney test. It counts as toxicity, organism-based. The following applies: in vivo, ip. The procedure, abridged:
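Male Albino Swiss mice (20-24 g), i.p. suspension in 1% Tween 80 at 0.1 mL/10 g body weight, with vehicle controls and 8 mice per group. Tested 30 min post-dose by having mice climb backwards up a plastic tube (3 cm inner diameter, 25 cm long). Failing three tasks within 60 s scored as motor impairment, reported as % of animals failing.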

For data set [5], the target named is 5-hydroxytryptamine receptor 2A (Homo sapiens, UniProt P28223). Nature of the data set: Displacement of [3H]ketanserin from 5HT2A receptor.
Data set [6] relates to Mus musculus. Nature of the data set: Antidepressive activity in Albino Swiss mouse assessed as total immobility time at 10 mg/kg, ip after 30 mins measured for 4 mins by forced swimming test. It counts as functional. As to conditions: route intraperitoneal. An outline of the steps:
(§1)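 Forced swimming test in male Albino Swiss mice (20-24 g), 8 per group. Compounds given ip as suspensions in 1% Tween 80, 0.1 mL/10 g, at doses of 0.1-0.00635 of LD50, 30 min before test; imipramine 15 mg/kg ip as reference; controls got vehicle. Mice swam 6 min in a glass cylinder with 15 cm of 25 °C water; total immobility time scored; mean ± SEM.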

In data set [7] the test system is Mus musculus. Nature of the data set: Antidepressive activity in Albino Swiss mouse assessed as total immobility time at 5 mg/kg, ip after 30 mins measured for 4 mins by forced swimming test. The format is functional. As to conditions: route intraperitoneal. The procedure, abridged:
as §1

In data set [8] the test system is Mus musculus. Nature of the data set: Antidepressive activity in Albino Swiss mouse assessed as total immobility time at 1.25 mg/kg, ip after 30 mins measured for 4 mins by forced swimming test. The format is functional. As to conditions: route intraperitoneal. An outline of the steps:
as §1

Data set [9] relates to Mus musculus. Nature of the data set: Antidepressive activity in Albino Swiss mouse assessed as total immobility time at 2.5 mg/kg, ip after 30 mins measured for 4 mins by forced swimming test. As to conditions: route intraperitoneal. It counts as functional. The procedure, abridged: as §1
The subject of data set [10] is Mus musculus. As to the kind of experiment: Antidepressive activity in Albino Swiss mouse assessed as total immobility time at 20 mg/kg, ip after 30 mins measured for 4 mins by forced swimming test. The format is functional. As to conditions: route intraperitoneal. The procedure, abridged: as §1
The subject of data set [11] is Mus musculus. Nature of the data set: Antidepressive activity in Albino Swiss mouse assessed as total immobility time at 15 mg/kg, ip after 30 mins measured for 4 mins by forced swimming test. It counts as functional. As to conditions: route intraperitoneal. The procedure, abridged: as §1
Data set [12] in a line: Selectivity ratio of Ki for 5HT2A receptor to Ki for rat 5HT1A receptor.

Sequence of 5-hydroxytryptamine receptor 2A (P28223 whole entry): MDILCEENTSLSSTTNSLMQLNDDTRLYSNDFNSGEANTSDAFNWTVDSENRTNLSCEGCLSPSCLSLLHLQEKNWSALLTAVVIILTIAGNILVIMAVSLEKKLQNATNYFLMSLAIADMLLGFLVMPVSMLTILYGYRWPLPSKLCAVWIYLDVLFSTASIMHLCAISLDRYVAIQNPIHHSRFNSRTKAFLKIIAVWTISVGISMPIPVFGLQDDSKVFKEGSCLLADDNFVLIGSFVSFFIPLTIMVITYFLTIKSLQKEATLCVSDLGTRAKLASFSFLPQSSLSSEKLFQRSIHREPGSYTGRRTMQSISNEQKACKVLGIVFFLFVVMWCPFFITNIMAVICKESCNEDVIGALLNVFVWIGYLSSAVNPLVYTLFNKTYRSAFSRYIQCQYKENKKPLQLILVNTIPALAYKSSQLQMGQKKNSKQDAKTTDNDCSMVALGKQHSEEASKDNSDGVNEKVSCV

One may read the pKi as the negative decadic logarithm of the Ki, by convention in mol/L. High values mean a small Ki, low ones a large Ki. Turning to `CC(=O)OC12C=C(C)C(C(C)C1)C1C(=O)N(CCCCN3CCN(c4ccccc4)CC3)C(=O)C12` (configuration not stated), the values for the negative-log Ki (pKi) in [1] and in [5] were 7.47 and 6.54, respectively. Also, the outcome in [2] and in [3] was inactive. Besides, the Activity entry in data set [4] is “Not Active”.
On to `CC1CC2(C)CC(=O)C1C1C(=O)N(CCCCN3CCN(c4ccccc4)CC3)C(=O)C12` (configuration not stated), for which the negative-log Ki (pKi) in data set [1] is 7.30; in [5] it was 6.74. In addition, the result in [2] and in data set [3] was inactive. Besides, the Activity entry in [4] is “Not Active”.
For the compound `CC(=O)OC12C=C(C)C(C(C)C1)C1C(=O)N(CCCCN3CCN(c4ncccn4)CC3)C(=O)C12` (configuration not stated), the negative-log Ki (pKi) is 6.10 in [1] and 5.22 in data set [5].
Consider `CC(=O)OC12C=C(C)C(C(C)C1)C1C(=O)N(OCCCN3CCN(c4cccc(Cl)c4)CC3)C(=O)C12` (configuration not stated), for which the results for the pKi in data set [1] and in data set [5] were 7.43 and 6.42, respectively. In addition, the result in data set [2] and in [3] was inactive. The Activity entry in data set [4] was “Not Active”.
For the compound `COc1ccccc1N1CCN(CCCON2C(=O)C3C4C(=O)CC(C)(CC4C)C3C2=O)CC1` (configuration not stated), the Time in [6] is on record as 31.2 s; in [7] it was 63.5 s; in data set [8] it was 123.7 s; in data set [9] it was 83.5 s; in [10] it was 29.4 s. Further, the results for the negative-log Ki (pKi) in data set [1] and in data set [5] were 6.91 and 6.20, respectively. Also, the result in data set [2] and in [3] was inactive. In addition, the Activity result in data set [4] was “Not Active”.
Regarding `CN(C)CCCN1c2ccccc2CCc2ccccc21` [IMIPRAMINE], the Time in data set [11] is 69.5 s.
With `COc1ccccc1N1CCN(CCCON2C(=O)C3C4C=CC(OC)(CC4)C3C2=O)CC1` (configuration not stated), the pKi in data set [1] was 7.51; in data set [5], 5.86.
In the case of `CC(=O)OC12C=C(C)C(C(C)C1)C1C(=O)N(CCCCN3CCN(c4ccccn4)CC3)C(=O)C12` (configuration not stated), the values for the pKi in data set [1] and in data set [5] were 7.01 and 6.02, respectively. Further, the outcome in data set [2] and in data set [3] was inactive. The Activity result in data set [4] was “Not Active”.
`COc1ccccc1N1CCN(CCCCN2C(=O)C3C4C(C)=CC(OC(C)=O)(CC4C)C3C2=O)CC1` (configuration not stated): the results for the Time in [6] and in [7] were 71.7 s and 113.8 s, respectively. Also, the negative logarithm of the Ki (pKi) was 8.00 in data set [1] and 6.13 in [5]. Further, the result in [2] and in data set [3] was inactive. The Ratio Ki in [12] was 74. Also, in data set [4], the Activity entry is on record as “Not Active”.
As to `CC(=O)OC12C=C(C)C(C(C)C1)C1C(=O)N(OCCCN3CCN(c4ccccn4)CC3)C(=O)C12` (configuration not stated), the figures for the pKi in data set [1] and in data set [5] were 6.70 and 5.74, respectively.
The matching figures for `CC1CC2(C)CC(=O)C1C1C(=O)N(CCCCN3CCN(Cc4ccccc4)CC3)C(=O)C12` (configuration not stated): 5.56 and 5.68.
`CC1CC2(C)CC(=O)C1C1C(=O)N(CCCN3CCN(c4ccccc4)CC3)C(=O)C12` (configuration not stated): the pKi in data set [1] was 6.46; in data set [5], 6.53.
With `CC(=O)OC12C=C(C)C(C(C)C1)C1C(=O)N(OCCCN3CCN(c4ccccc4F)CC3)C(=O)C12` (configuration not stated), the Time in [6] is on record as 27.5 s; in data set [7], 48.3 s; in data set [8], 114.3 s; in [9], 56.8 s; in data set [10] it was 18.4 s. Also, the negative-log Ki (pKi) in data set [1] is 7.10; in data set [5] it was 5.97. Also, the outcome in data set [2] and in [3] was inactive. Besides, the Activity result in data set [4] was “Not Active”.
`COc1ccccc1N1CCN(CCCCN2C(=O)C3C4C(=O)CC(C)(CC4C)C3C2=O)CC1` (configuration not stated): the pKi was 7.60 in data set [1] and 6.28 in data set [5]. Also, the outcome in [2] and in [3] was inactive. Also, the Activity entry in [4] is “Not Active”.
On to `CC(=O)OC12C=C(C)C(C(C)C1)C1C(=O)N(CCCCN3CCN(c4ccc(F)cc4)CC3)C(=O)C12` (configuration not stated), for which the pKi was 6.54 in data set [1] and 6.77 in [5].
For `CC(=O)OC12C=C(C)C(C(C)C1)C1C(=O)N(CCCN3CCN(c4ccccc4)CC3)C(=O)C12` (configuration not stated), the pKi is 6.53 in data set [1] and 6.24 in data set [5].
Take `CC1CC2(C)CC(=O)C1C1C(=O)N(CCCCN3CCN(c4ccc(F)cc4)CC3)C(=O)C12` (configuration not stated): the values for the negative-log Ki (pKi) in data set [1] and in data set [5] were 6.28 and 6.99, respectively. Further, the result in data set [2] and in [3] was inactive. Further, the Activity result in [4] is listed as “Not Active”.
For the compound `CC1CC2(C)CC(=O)C1C1C(=O)N(OCCCN3CCN(c4cccc(Cl)c4)CC3)C(=O)C12` (configuration not stated), the figures for the pKi in data set [1] and in data set [5] were 7.04 and 6.96, respectively. Moreover, the outcome in data set [2] and in data set [3] was inactive. Besides, in data set [4], the Activity entry was “Not Active”.
On to `COc1ccccc1N1CCN(CCCON2C(=O)C3C4C(C)=CC(OC(C)=O)(CC4C)C3C2=O)CC1` (configuration not stated), for which the values for the pKi in data set [1] and in [5] were 7.57 and 6.17, respectively. Also, the outcome in data set [2] and in data set [3] was inactive. Besides, the Activity result in data set [4] is given as “Not Active”.
For the compound `CC(=O)OC12C=C(C)C(C(C)C1)C1C(=O)N(OCCCN3CCN(c4ccccc4)CC3)C(=O)C12` (configuration not stated), the results for the pKi in data set [1] and in data set [5] were 6.94 and 6.43, respectively. The outcome in data set [2] and in data set [3] was inactive. In addition, in data set [4], the Activity entry is listed as “Not Active”.
Consider `COc1ccccc1N1CCN(CCCN2C(=O)C3C4C(=O)CC(C)(CC4C)C3C2=O)CC1` (configuration not stated), for which the pKi in data set [1] is 7.36; in data set [5], 6.37. Also, the result in data set [2] and in data set [3] was inactive. Besides, the Activity result in [4] is “Not Active”.
`COc1ccccc1N1CCN(CCCN2C(=O)C3C4C(C)=CC(OC(C)=O)(CC4C)C3C2=O)CC1` (configuration not stated): the figures for the negative-log Ki (pKi) in data set [1] and in [5] were 7.46 and 5.99, respectively. Besides, the result in [2] and in data set [3] was inactive. For the same compound, in data set [4], the Activity result is on record as “Not Active”.
Consider `CC(=O)OC12C=C(C)C(C(C)C1)C1C(=O)N(CCCCN3CCN(Cc4ccccc4)CC3)C(=O)C12` (configuration not stated), for which the pKi was 5.85 in data set [1] and 5.01 in data set [5].
For `CC1CC2(C)CC(=O)C1C1C(=O)N(CCCCN3CCN(c4ccccn4)CC3)C(=O)C12` (configuration not stated), the negative-log Ki (pKi) is 6.69 in data set [1] and 6.24 in [5].
The matching figures for `CC1CC2(C)CC(=O)C1C1C(=O)N(OCCCN3CCN(c4ccccc4F)CC3)C(=O)C12` (configuration not stated): 6.48 and 6.04.
For `CC1CC2(C)CC(=O)C1C1C(=O)N(CCCCN3CCN(c4ncccn4)CC3)C(=O)C12` (configuration not stated), in that order: 5.82 and 5.47.
For `CCOC12CCC(C(=O)C1)C1C(=O)N(CCCCN3CCN(c4ccccc4OC)CC3)C(=O)C12` (configuration not stated), in that order: 7.59 and 5.55.
For `CC1CC2(C)CC(=O)C1C1C(=O)N(OCCCN3CCN(c4ccccc4)CC3)C(=O)C12` (configuration not stated), the negative-log Ki (pKi) is 6.21 in [1] and 6.52 in data set [5].
For `COc1ccccc1N1CCN(CCCCN2C(=O)C3C4C(=O)CC(OC(C)=O)(CC4(C)C)C3C2=O)CC1` (configuration not stated), in that order: 7.66 and 6.11.
